Measured values as given in ChEMBL document CHEMBL1145455, “Cytotoxic withanolides from the flowers of Datura metel” (J Nat Prod, 2007).

How the values were obtained:
Format in all cases: functional, cell-based
BGC-823 = experiment: Cytotoxicity against human BGC823 cells after 48 hrs; conditions: BGC-823, 48 h
How it was run: (§1)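 MTT colorimetric assay. Cells were kept in RPMI-1640 with 10% fetal bovine serum at 37 °C, 5% CO2, humidified. They were seeded at 6 × 10^4 cells/mL and allowed to attach for 24 h. Diluted samples were then added for 48 h. MTT (0.5 mg/mL) was added for 3 h, and optical density was read at 550 nm.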

A549 = experiment: Cytotoxicity against human A549 cells after 48 hrs; conditions: A549, 48 h; how it was run: as §1
K562 = experiment: Cytotoxicity against human K562 cells after 48 hrs; conditions: K562, 48 h; how it was run: as §1

SMILES: C=C1C(=O)O[C@@H]2C[C@@]1(C)OC[C@H]2C1CC[C@H]2[C@@H]3C[C@H]4O[C@]45C[C@H](O)CC(=O)C5(C)[C@H]3CCC12C (stereo partly drawn)
- IC50 (BGC-823): 1000 nM
- IC50 (A549): 1700 nM
- IC50 (K562): 460 nM

SMILES: C=C1C(=O)O[C@@H]2C[C@@]1(C)OC[C@H]2C1CCC2C3C[C@H]4OC(=O)CC=CC4=C(C)C3CCC21C (stereo partly drawn) [1,10-SECO-WITHAMETELIN B]
- IC50 (BGC-823): > 10000 nM
- IC50 (A549): > 10000 nM
- IC50 (K562): > 10000 nM

SMILES: C=C1C(=O)O[C@@H]2C[C@@]1(C)OC[C@H]2C1CCC2C3C[C@H]4OC(=O)CC=CC4=C(C)C3C[C@@H](O)C21C (stereo partly drawn) [12BETA-HYDROXY-1,10-SECO-WITHAMETELIN B]
- IC50 (BGC-823): > 10000 nM
- IC50 (A549): > 10000 nM
- IC50 (K562): > 10000 nM

SMILES: COc1cccc2c1C(=O)c1c(O)c3c(c(O)c1C2=O)C[C@@](O)(C(=O)CO)C[C@@H]3O[C@H]1C[C@H](N)[C@H](O)[C@H](C)O1 [DOXORUBICIN]
- IC50 (BGC-823): 350 nM
- IC50 (A549): 750 nM
- IC50 (K562): 580 nM

SMILES: C=C1C(=O)O[C@@H]2C[C@@]1(C)OC[C@H]2C1CCC2C3C[C@H]4O[C@]45CC=CC(=O)C5(C)C3C[C@@H](O)C21C (stereo partly drawn) [WITHAMETELIN I]
- IC50 (BGC-823): 1300 nM
- IC50 (A549): 1200 nM
- IC50 (K562): 50 nM

SMILES: C=C1C(=O)O[C@@H]2C[C@@]1(C)OC[C@H]2C1CCC2C3C[C@@H](O)[C@@]4(O)CC=CC(=O)C4(C)C3C[C@@H](O)C21C (stereo partly drawn) [WITHAMETELIN J]
- IC50 (BGC-823): 5200 nM
- IC50 (A549): > 10000 nM
- IC50 (K562): 2500 nM

SMILES: C=C1C(=O)O[C@@H]2C[C@@]1(C)OC[C@H]2C1CCC2C3C[C@@H](O)C4=CC=CC(=O)C4(C)C3C[C@@H](O)C21C (stereo partly drawn) [WITHAMETELIN K]
- IC50 (BGC-823): 1900 nM
- IC50 (A549): 3500 nM
- IC50 (K562): 120 nM

SMILES: C=C1C(=O)O[C@@H]2C[C@]1(C)OC[C@H]2[C@H]1CC[C@H]2[C@@H]3CC=C4CC=CC(=O)[C@]4(C)[C@H]3C[C@@H](O)[C@]12C [WITHAMETELIN L]
- IC50 (BGC-823): 1600 nM
- IC50 (A549): 2000 nM
- IC50 (K562): 550 nM

SMILES: C=C1C(=O)O[C@@H]2C[C@@]1(C)OC[C@H]2C1CCC2C3CC=C4C=CCC(=O)C4(C)C3C[C@@H](O)C21C (stereo partly drawn) [WITHAMETELIN M]
- IC50 (BGC-823): > 10000 nM
- IC50 (A549): > 10000 nM
- IC50 (K562): > 10000 nM

SMILES: C=C1C(=O)O[C@@H]2C[C@@]1(C)OC[C@H]2C1CCC2C3C[C@H](O)[C@]4(O)CC=CC(=O)C4(C)C3CCC21C (stereo partly drawn) [WITHMETELIN O]
- IC50 (BGC-823): > 10000 nM
- IC50 (A549): > 10000 nM
- IC50 (K562): > 10000 nM

SMILES: CC1=C(CO[C@@H]2O[C@H](CO)[C@@H](O)[C@H](O)[C@H]2O)C(=O)O[C@@H]([C@@H](CO)C2CCC3C4C[C@@H](O)[C@@]5(O)CC=CC(=O)C5(C)C4CCC32C)C1 (stereo partly drawn) [WITHMETELIN P]
- IC50 (BGC-823): > 10000 nM
- IC50 (A549): > 10000 nM
- IC50 (K562): > 10000 nM
